Results from ChEMBL document CHEMBL1152867, “Targeting QseC signaling and virulence for antibiotic development” (Science, 2008).
The source made the active and inactive calls. The rule behind the calls is not given here.

Columns and labels:
Mus musculus [1] = experiment: Toxicity in CD1 mouse assessed as change in kidney weight at 20 mg/kg, po administered daily once for 5 days measured 3 days after final dose; type: organism-based; parameters: dose 20 mg/kg, route oral; conditions: in vivo, 72 h
In short: (§1)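 Female CD-1 mice (~22 g), three per group, given 20 mg/kg by oral gavage once daily for 5 days. Vehicle-only mice served as controls. Animals were weighed and observed daily. Three days after the last dose they were weighed and sacrificed. Blood was taken for chemistry and complete blood counts, and organs were weighed.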

Escherichia coli [2] = experiment: Inhibition of epinephrine-induced Qsec-dependent virulence gene ler expression in Escherichia coli at 5 pM by quantitative real-time PCR; type: functional, organism-based
Mus musculus [3] = experiment: Toxicity in CD1 mouse assessed as neutrophil counts at 20 mg/kg, po administered daily once for 5 days measured 3 days after final dose; type: organism-based; parameters: dose 20 mg/kg, route oral; conditions: in vivo, 72 h; in short: as §1
Mus musculus [4] = experiment: Toxicity in CD1 mouse assessed as platelet count at 20 mg/kg, po administered daily once for 5 days measured 3 days after final dose; type: organism-based; parameters: dose 20 mg/kg, route oral; conditions: in vivo, 72 h; in short: as §1
Mus musculus [5] = experiment: Toxicity in CD1 mouse assessed as glucose levels at 20 mg/kg, po administered daily once for 5 days measured 3 days after final dose; type: organism-based; parameters: dose 20 mg/kg, route oral; conditions: in vivo, 72 h; in short: as §1
Salmonella typhimurium [6] = experiment: Antibacterial activity against Salmonella Typhimurium SL1344 infected in 129x1/SvJ mouse assessed as survival at 20 mg/kg, po administered 3 hrs pre and 3 hrs post-bacterial challenge measured after 12 days; type: functional
In short: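 Female 129x1/SvJ mice, 7–9 weeks old, were infected intraperitoneally with 10^8 cfu S. typhimurium SL1344. The test agent was given orally at 20 mg/kg in 5% DMSO/23% PEG400/70% Na bicarbonate pH 9/2% Tween 80, 3 h before and 3 h after infection. Controls were drug alone and infection alone. Groups of 10 mice were used and the experiment was repeated twice. Morbidity and death were recorded daily, and survivors were euthanized at day 12.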

[7] = target: Beta-1 adrenergic receptor (Homo sapiens) (UniProt P08588); experiment: Effect on dobutamine-induced human beta-1-adrenergic receptor activation expressed in HEK293 cells assessed as cAMP release at 5 uM; type: functional, cell-based
In short: (§2)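 HEK293 cells carried an EPAC-based cAMP BRET reporter. The agonist for β1 (exogenous) was 1 nM dobutamine, for β2 (endogenous) 100 nM terbutaline, and for β3 (exogenous) 10 nM BRL37344. Each agonist was given alone or with 5 μM compound. Live-cell cAMP was read as triplicate means, representative of 3 experiments.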

Mus musculus [8] = experiment: Toxicity in CD1 mouse assessed as urea nitrogen levels at 20 mg/kg, po administered daily once for 5 days measured 3 days after final dose; type: organism-based; parameters: dose 20 mg/kg, route oral; conditions: in vivo, 72 h; in short: as §1
Escherichia coli [9] = experiment: Inhibition of AI3-induced Qsec-dependent virulence gene flhDC expression in Escherichia coli at 5 pM by quantitative real-time PCR; type: functional, organism-based
[10] = target: Beta-2 adrenergic receptor (Homo sapiens) (UniProt P07550); experiment: Effect on terbulaline-induced human beta-2-adrenergic receptor activation expressed in HEK293 cells assessed as cAMP release at 5 uM; type: functional, cell-based; in short: as §2
Mus musculus [11] = experiment: Toxicity in CD1 mouse assessed as change in body weight at 20 mg/kg, po administered daily once for 5 days measured 3 days after final dose; type: organism-based; parameters: dose 20 mg/kg, route oral; conditions: in vivo, 72 h; in short: as §1
Mus musculus [12] = experiment: Toxicity in CD1 mouse assessed as serum total protein levels at 20 mg/kg, po administered daily once for 5 days measured 3 days after final dose; type: organism-based; parameters: dose 20 mg/kg, route oral; conditions: in vivo, 72 h; in short: as §1
[13] = Cmax in CD1 mouse at 20 mg/kg, iv administered as bolus dose; type: ADME, organism-based; parameters: dose 20 mg/kg, route intravenous; conditions: in vivo
In short: (§3)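 Groups of three were bled terminally by cardiac puncture at set times. Plasma was acetonitrile-precipitated with internal standard and quantified by electrospray LC/MS/MS against a plasma standard curve (10-1000 ng/ml). Noncompartmental analysis was used.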

[14] = system: Francisella tularensis subsp. tularensis SCHU S4; experiment: Inhibition of virulence gene pdpA expression in Francisella tularensis SCHU S4 at 5 pM by quantitative real-time PCR; type: functional, organism-based
Escherichia coli [15] = experiment: Inhibition of AI3-induced Qsec-dependent virulence gene ler expression in Escherichia coli at 5 pM by quantitative real-time PCR; type: functional, organism-based
[16] = system: Francisella tularensis subsp. tularensis SCHU S4; experiment: Inhibition of virulence gene mip expression in Francisella tularensis SCHU S4 at 5 pM by quantitative real-time PCR; type: functional, organism-based
Mus musculus [17] = experiment: Toxicity in CD1 mouse assessed as creatinine levels at 20 mg/kg, po administered daily once for 5 days measured 3 days after final dose; type: organism-based; parameters: dose 20 mg/kg, route oral; conditions: in vivo, 72 h; in short: as §1
Salmonella typhimurium [18] = experiment: Antibacterial activity against Salmonella Typhimurium SL1344 infected in 129x1/SvJ mouse assessed as reduction of bacterial CFU in spleen at 20 mg/kg, po after 48 hrs relative to control; type: functional
Escherichia coli [19] = experiment: Inhibition of [3H]norepinephrine binding to Escherichia coli Qsec at 5 pM by liposome-based scintillation counting assay
In short: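 Liposomes reconstituted with QseC were loaded with tritiated norepinephrine (5 μM) by freeze-thaw in liquid N2 and held 10 min at room temperature, so unbound signal could diffuse out. They were pelleted at 12,000g for 5 min and counted for tritium. Counts were normalized to liposomes loaded with 5 μM tyrosine. Compound was tested at 5 pM and 5 fM.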

Mus musculus [20] = experiment: Toxicity in CD1 mouse assessed as RBC counts at 20 mg/kg, po administered daily once for 5 days measured 3 days after final dose; type: organism-based; parameters: dose 20 mg/kg, route oral; conditions: in vivo, 72 h
[21] = system: Francisella tularensis subsp. tularensis SCHU S4; experiment: Bacteriostatic activity against Francisella tularensis SCHU S4 at 1 uM in presence of epinephrine; type: functional, organism-based
[22] = Clearance in CD1 mouse at 20 mg/kg, iv administered as bolus dose; type: ADME, organism-based; parameters: dose 20 mg/kg, route intravenous; conditions: in vivo; in short: as §3
[23] = target: Beta-3 adrenergic receptor (Homo sapiens) (UniProt P13945); experiment: Activation of human beta-3-adrenergic receptor expressed in HEK293 cells assessed as cAMP release at 5 uM; type: functional, cell-based
In short: (§4)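 Live HEK293 cells carried an EPAC-based cAMP BRET reporter and expressed endogenous β2 or exogenous β1 or β3 adrenergic receptors. Cells were exposed to test compound alone at 5 μM. Values are means of triplicates, representative of 3 experiments.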

Mus musculus [24] = experiment: Toxicity in CD1 mouse assessed as change in spleen weight at 20 mg/kg, po administered daily once for 5 days measured 3 days after final dose; type: organism-based; parameters: dose 20 mg/kg, route oral; conditions: in vivo, 72 h; in short: as §1
[25] = system: Francisella tularensis subsp. tularensis SCHU S4; experiment: Inhibition of virulence gene mglA expression in Francisella tularensis SCHU S4 at 5 pM by quantitative real-time PCR; type: functional, organism-based
Escherichia coli [26] = experiment: Inhibition of epinephrine-induced Escherichia coli Qsec autophosphorylation at 5 pM by liposome-based SDS-PAGE
[27] = AUC in CD1 mouse at 20 mg/kg, iv administered as bolus dose; type: ADME, organism-based; parameters: dose 20 mg/kg, route intravenous; conditions: plasma; in short: as §3
Mus musculus [28] = experiment: Toxicity in C3H HeN mouse at 20 mg/kg, po administered as single dose; type: organism-based; parameters: dose 20 mg/kg, route oral; conditions: in vivo
Mus musculus [29] = experiment: Toxicity in CD1 mouse assessed as alkaline phosphatase levels at 20 mg/kg, po administered daily once for 5 days measured 3 days after final dose; type: organism-based; parameters: dose 20 mg/kg, route oral; conditions: in vivo, 72 h
[30] = system: Francisella tularensis subsp. tularensis SCHU S4; experiment: Inhibition of virulence gene iglC expression in Francisella tularensis SCHU S4 at 5 pM by quantitative real-time PCR; type: functional, organism-based
Escherichia coli [31] = experiment: Bacteriostatic activity against Escherichia coli 8624 at 1 uM in presence of epinephrine; type: functional, organism-based
Mus musculus [32] = experiment: Toxicity in CD1 mouse assessed as monocyte counts at 20 mg/kg, po administered daily once for 5 days measured 3 days after final dose; type: organism-based; parameters: dose 20 mg/kg, route oral; conditions: in vivo, 72 h; in short: as §1
[33] = target: Beta-2 adrenergic receptor (Homo sapiens) (UniProt P07550); experiment: Activation of human beta-2-adrenergic receptor expressed in HEK293 cells assessed as cAMP release at 5 uM; type: functional, cell-based; in short: as §4
Mus musculus [34] = experiment: Toxicity in CD1 mouse assessed as mean corpuscular volume at 20 mg/kg, po administered daily once for 5 days measured 3 days after final dose; type: organism-based; parameters: dose 20 mg/kg, route oral; conditions: in vivo, 72 h; in short: as §1

Sequence of Beta-2 adrenergic receptor (Homo sapiens) (P07550 whole entry, looked up): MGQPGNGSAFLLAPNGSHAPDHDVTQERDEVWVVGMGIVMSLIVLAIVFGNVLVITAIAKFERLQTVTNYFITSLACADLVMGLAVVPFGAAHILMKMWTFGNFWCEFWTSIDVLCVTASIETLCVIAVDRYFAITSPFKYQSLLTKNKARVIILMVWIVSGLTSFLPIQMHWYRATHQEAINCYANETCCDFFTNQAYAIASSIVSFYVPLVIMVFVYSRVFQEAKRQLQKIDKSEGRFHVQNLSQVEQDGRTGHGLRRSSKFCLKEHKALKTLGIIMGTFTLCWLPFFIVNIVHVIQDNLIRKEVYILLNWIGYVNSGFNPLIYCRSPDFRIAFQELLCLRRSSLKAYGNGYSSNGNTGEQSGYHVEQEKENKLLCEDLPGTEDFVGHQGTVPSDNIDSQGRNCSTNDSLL
Sequence of Beta-1 adrenergic receptor (Homo sapiens) (P08588 whole entry, looked up): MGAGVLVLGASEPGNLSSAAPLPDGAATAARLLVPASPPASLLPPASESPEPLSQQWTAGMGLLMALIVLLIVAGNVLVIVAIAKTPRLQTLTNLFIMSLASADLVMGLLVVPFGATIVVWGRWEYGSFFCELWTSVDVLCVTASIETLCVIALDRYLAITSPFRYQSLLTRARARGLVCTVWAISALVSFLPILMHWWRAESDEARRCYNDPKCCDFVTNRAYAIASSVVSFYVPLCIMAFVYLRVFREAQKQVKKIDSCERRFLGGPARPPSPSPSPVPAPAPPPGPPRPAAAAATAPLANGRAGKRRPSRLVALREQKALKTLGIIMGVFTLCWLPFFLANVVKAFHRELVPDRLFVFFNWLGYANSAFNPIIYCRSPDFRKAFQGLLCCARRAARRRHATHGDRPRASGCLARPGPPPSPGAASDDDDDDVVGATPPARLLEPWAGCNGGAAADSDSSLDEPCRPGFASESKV
Sequence of Beta-3 adrenergic receptor (Homo sapiens) (P13945 whole entry, looked up): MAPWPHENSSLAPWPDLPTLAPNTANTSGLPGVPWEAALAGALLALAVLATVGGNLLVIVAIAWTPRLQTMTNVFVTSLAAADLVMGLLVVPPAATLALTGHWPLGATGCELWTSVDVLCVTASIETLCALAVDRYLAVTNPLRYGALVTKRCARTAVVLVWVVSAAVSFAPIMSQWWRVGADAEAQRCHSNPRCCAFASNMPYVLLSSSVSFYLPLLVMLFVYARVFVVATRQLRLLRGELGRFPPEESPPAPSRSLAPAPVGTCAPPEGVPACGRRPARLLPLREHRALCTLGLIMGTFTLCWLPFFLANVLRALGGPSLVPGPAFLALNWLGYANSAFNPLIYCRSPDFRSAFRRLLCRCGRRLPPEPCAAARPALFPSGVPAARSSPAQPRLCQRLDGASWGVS

Which Activity (Mus musculus [1]) does the source give for O=S(=O)(Nc1ccccc1)c1ccc(NC(=S)Nc2ccccc2)cc1 here?
Its Activity is “Non-toxic”.

And the Activity (Escherichia coli [2])?
Its Activity is “Active”.

And the Activity (Mus musculus [3])?
Its Activity is 9.3%.

What about the Activity (Mus musculus [4]) of the same molecule?
The Activity was 1075 K/uL.

And the Activity (Mus musculus [5])?
The Activity was 287 mg/dL.

What about the Activity (Salmonella typhimurium [6]) of the same molecule?
The Activity was 20%.

And the Activity [7]?
Its Activity is “inactive”.

And the Activity (Mus musculus [8])?
The Activity was 19 mg/dL.

And the Activity (Escherichia coli [9])?
The Activity was “Active”.

And the Activity [10]?
Its Activity is “inactive”.

What about the Activity (Mus musculus [11]) of the same molecule?
Its Activity is “Non-toxic”.

And the Activity (Mus musculus [12])?
Its Activity is 4.4 g/dL.

And the Cmax [13]?
Its Cmax is 4750 ng/mL.

And the Activity [14]?
Its Activity is “Active”.

What about the Activity (Escherichia coli [15]) of the same molecule?
The Activity was “Active”.

And the Activity [16]?
The Activity was “Active”.

What about the Activity (Mus musculus [17]) of the same molecule?
The Activity was 0.2 mg/dL.

And the “fold change (FC)” value (Salmonella typhimurium [18])?
Its value is 10.

And the Activity (Escherichia coli [19])?
Its Activity is “Active”.

What about the Activity (Mus musculus [20]) of the same molecule?
Its Activity is 7.4 M/uL.

What about the Activity [21] of the same molecule?
Its Activity is “inactive”.

And the clearance [22]?
Its clearance is 1.48 mL/min.

And the Activity [23]?
Its Activity is “inactive”.

And the Activity (Mus musculus [24])?
The Activity was “Non-toxic”.

What about the Activity [25] of the same molecule?
Its Activity is “Active”.

What about the Activity (Escherichia coli [26]) of the same molecule?
The Activity was “inactive”.

What about the AUC [27] of the same molecule?
The AUC was 5010 ng·h/mL.

What about the Activity (Mus musculus [28]) of the same molecule?
The Activity was “Non-toxic”.

And the Activity (Mus musculus [29])?
The Activity was 141.3 U/L.

And the Activity [30]?
Its Activity is “Active”.

And the Activity (Escherichia coli [31])?
The Activity was “inactive”.

What about the Activity (Mus musculus [32]) of the same molecule?
Its Activity is 8.1%.

And the Activity [33]?
Its Activity is “inactive”.

And the Activity (Mus musculus [34])?
Its Activity is 51.7 fL.
